ChEMBL document CHEMBL1135962, “The first synthesis and antifungal activities of 9-methoxystrobilurin-type beta-substituted beta-methoxyacrylate” (2002)
The source made the active and inactive calls. The rule behind the calls is not given here.

Legend:
Saccharomyces cerevisiae [1] = test: Compound was evaluated for antifungal activity against Saccharomyces cerevisiae IAM 4861 as diameter of inhibition zone at a concentration 10 ug/disk; NE means not effective; type: functional, organism-based
Method in brief: (§1)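 Disk-diffusion assay against the fungal strain named in the line. Inhibition-zone diameter was measured after 48 h incubation and is the mean of two samples. Scoring codes used: not effective, slightly effective, incomplete inhibition.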

Penicillium citrinum [2] = test: Compound was evaluated for antifungal activity against penicillium ctrinum R-3703 as diameter of inhibition zone at a concentration 0.1 ug/disk; NE means not effective; type: functional, organism-based; method in brief: as §1
Penicillium citrinum [3] = test: Compound was evaluated for antifungal activity against penicillium ctrinum R-3703 as diameter of inhibition zone at a concentration 10 ug/disk; NE means not effective; type: functional, organism-based; method in brief: as §1
Candida albicans [4] = test: Compound was evaluated for antifungal activity against Candida albicans IFO 1594 as diameter of inhibition zone at a concentration 10 ug/disk; NE means not effective; type: functional, organism-based; method in brief: as §1
Fusarium solani [5] = test: Compound was evaluated for antifungal activity against Fusarium solani R-2800 as diameter of inhibition zone at a concentration 0.1 ug/disk; NE means not effective; type: functional, organism-based; method in brief: as §1
Aspergillus fumigatus [6] = test: Compound was evaluated for antifungal activity against Aspergillus fumigatum R-1301 as diameter of inhibition zone at a concentration 0.1 ug/disk; NE means not effective; type: functional, organism-based; method in brief: as §1
Fusarium solani [7] = test: Compound was evaluated for antifungal activity against Fusarium solani R-2800 as diameter of inhibition zone at a concentration 10 ug/disk; NE means not effective; type: functional, organism-based; method in brief: as §1
Candida albicans [8] = test: Compound was evaluated for antifungal activity against Candida albicans IFO 1594 as diameter of inhibition zone at a concentration 0.1 ug/disk; NE means not effective; type: functional, organism-based; method in brief: as §1
Aspergillus fumigatus [9] = test: Compound was evaluated for antifungal activity against Aspergillus fumigatum R-1301 as diameter of inhibition zone at a concentration 10 ug/disk; NE means not effective; type: functional, organism-based; method in brief: as §1
Candida albicans [10] = test: Compound was evaluated for antifungal activity against Candida albicans IFO 1594 as diameter of inhibition zone at a concentration 1 ug/disk; NE means not effective; type: functional, organism-based; method in brief: as §1
Fusarium solani [11] = test: Compound was evaluated for antifungal activity against Fusarium solani R-2800 as diameter of inhibition zone at a concentration 1 ug/disk; NE means not effective; type: functional, organism-based; method in brief: as §1
Saccharomyces cerevisiae [12] = test: Compound was evaluated for antifungal activity against Saccharomyces cerevisiae IAM 4861 as diameter of inhibition zone at a concentration 0.1 ug/disk; NE means not effective; type: functional, organism-based; method in brief: as §1
Aspergillus fumigatus [13] = test: Compound was evaluated for antifungal activity against Aspergillus fumigatum R-1301 as diameter of inhibition zone at a concentration 1 ug/disk; NE means not effective; type: functional, organism-based; method in brief: as §1
Saccharomyces cerevisiae [14] = test: Compound was evaluated for antifungal activity against Saccharomyces cerevisiae IAM 4861 as diameter of inhibition zone at a concentration 1 ug/disk; NE means not effective; type: functional, organism-based; method in brief: as §1
Penicillium citrinum [15] = test: Compound was evaluated for antifungal activity against penicillium ctrinum R-3703 as diameter of inhibition zone at a concentration 1 ug/disk; NE means not effective; type: functional, organism-based; method in brief: as §1
Penicillium citrinum [16] = test: Compound was evaluated for antifungal activity against penicillium ctrinum R-3703 as diameter of inhibition zone at a concentration 10 ug/disk; type: functional; method in brief: as §1
Candida albicans [17] = test: Compound was evaluated for antifungal activity against Candida albicans IFO 1594 as diameter of inhibition zone at a concentration 10 ug/disk and showed incomplete inhibition; type: functional; method in brief: as §1
Saccharomyces cerevisiae [18] = test: Compound was evaluated for antifungal activity against Saccharomyces cerevisiae IAM 4861 as diameter of inhibition zone at a concentration 10 ug/disk and showed incomplete inhibition; type: functional; method in brief: as §1
Saccharomyces cerevisiae [19] = test: Compound was evaluated for antifungal activity against Saccharomyces cerevisiae IAM 4861 as diameter of inhibition zone at a concentration 1 ug/disk and showed incomplete inhibition; type: functional; method in brief: as §1
Saccharomyces cerevisiae [20] = test: Compound was evaluated for antifungal activity against Saccharomyces cerevisiae IAM 4861 as diameter of inhibition zone at a concentration 10 ug/disk; type: functional, organism-based
Method in brief: (§2)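 Disk-diffusion assay against the listed yeast strains (C. albicans IFO 1594; S. cerevisiae IAM 4861). Inhibition-zone diameter read after 48 hr incubation, reported as the mean of two samples. Activity scored as not effective, slightly effective, or incomplete inhibition where applicable.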

Aspergillus fumigatus [21] = test: Compound was evaluated for antifungal activity against Aspergillus fumigatum R-1301 as diameter of inhibition zone at a concentration 10 ug/disk; type: functional; method in brief: as §1
Candida albicans [22] = test: Compound was evaluated for antifungal activity against Candida albicans IFO 1594 as diameter of inhibition zone at a concentration 10 ug/disk; type: functional, organism-based; method in brief: as §2
Aspergillus fumigatus [23] = test: Compound was evaluated for antifungal activity against Aspergillus fumigatum R-1301 as diameter of inhibition zone at a concentration 1 ug/disk; type: functional; method in brief: as §1
Fusarium solani [24] = test: Compound was evaluated for antifungal activity against Fusarium solani R-2800 as diameter of inhibition zone at a concentration 1 ug/disk and showed incomplete inhibition; type: functional; method in brief: as §1
Fusarium solani [25] = test: Compound was evaluated for antifungal activity against Fusarium solani R-2800 as diameter of inhibition zone at a concentration 10 ug/disk and showed incomplete inhibition; type: functional; method in brief: as §1
Candida albicans [26] = test: Compound was evaluated for antifungal activity against Candida albicans IFO 1594 as diameter of inhibition zone at a concentration 1 ug/disk and showed incomplete inhibition; type: functional; method in brief: as §1
Saccharomyces cerevisiae [27] = test: Compound was evaluated for antifungal activity against Saccharomyces cerevisiae IAM 4861 as diameter of inhibition zone at a concentration 1 ug/disk; SE means slightly effective; type: functional, organism-based; method in brief: as §1
Penicillium citrinum [28] = test: Compound was evaluated for antifungal activity against penicillium ctrinum R-3703 as diameter of inhibition zone at a concentration 1 ug/disk; SE means slightly effective; type: functional, organism-based; method in brief: as §1
Penicillium citrinum [29] = test: Compound was evaluated for antifungal activity against penicillium ctrinum R-3703 as diameter of inhibition zone at a concentration 1 ug/disk and showed incomplete inhibition; type: functional; method in brief: as §1
Candida albicans [30] = test: Compound was evaluated for antifungal activity against Candida albicans IFO 1594 as diameter of inhibition zone at a concentration 0.1 ug/disk; SE means slightly effective; type: functional, organism-based; method in brief: as §1
Saccharomyces cerevisiae [31] = test: Compound was evaluated for antifungal activity against Saccharomyces cerevisiae IAM 4861 as diameter of inhibition zone at a concentration 0.1 ug/disk and showed incomplete inhibition; type: functional; method in brief: as §1
Penicillium citrinum [32] = test: Compound was evaluated for antifungal activity against penicillium ctrinum R-3703 as diameter of inhibition zone at a concentration 0.1 ug/disk and showed incomplete inhibition; type: functional; method in brief: as §1
Aspergillus fumigatus [33] = test: Compound was evaluated for antifungal activity against Aspergillus fumigatum R-1301 as diameter of inhibition zone at a concentration 0.1 ug/disk; type: functional; method in brief: as §1
Penicillium citrinum [34] = test: Compound was evaluated for antifungal activity against penicillium ctrinum R-3703 as diameter of inhibition zone at a concentration 1 ug/disk; type: functional; method in brief: as §1
Penicillium citrinum [35] = test: Compound was evaluated for antifungal activity against penicillium ctrinum R-3703 as diameter of inhibition zone at a concentration 0.1 ug/disk; SE means slightly effective; type: functional, organism-based; method in brief: as §1
Candida albicans [36] = test: Compound was evaluated for antifungal activity against Candida albicans IFO 1594 as diameter of inhibition zone at a concentration 10 ug/disk; SE means slightly effective; type: functional, organism-based; method in brief: as §1
Saccharomyces cerevisiae [37] = test: Compound was evaluated for antifungal activity against Saccharomyces cerevisiae IAM 4861 as diameter of inhibition zone at a concentration 10 ug/disk; SE means slightly effective; type: functional, organism-based; method in brief: as §1

Compound | Inhibition zone (Penicillium citrinum [2]) | Inhibition zone (Fusarium solani [5]) | Inhibition zone (Aspergillus fumigatus [6]) | Inhibition zone (Fusarium solani [7]) | Inhibition zone (Candida albicans [8]) | Inhibition zone (Candida albicans [10]) | Inhibition zone (Fusarium solani [11]) | Inhibition zone (Saccharomyces cerevisiae [12]) | Inhibition zone (Aspergillus fumigatus [13]) | Inhibition zone (Penicillium citrinum [16]) [mm] | Inhibition zone (Candida albicans [17]) [mm] | Inhibition zone (Saccharomyces cerevisiae [18]) [mm] | Inhibition zone (Saccharomyces cerevisiae [19]) [mm] | Inhibition zone (Aspergillus fumigatus [21]) [mm] | Inhibition zone (Aspergillus fumigatus [23]) [mm] | Inhibition zone (Candida albicans [26]) [mm] | other results
COC(=O)/C=C(/OC)[C@@H](C)[C@H](/C=C/c1ccccc1)OC (racemic) | inactive | inactive | inactive | inactive | inactive | inactive | inactive | inactive | inactive | – | – | – | – | – | – | – | Inhibition zone (Saccharomyces cerevisiae [1]): inactive; Inhibition zone (Penicillium citrinum [3]): inactive; Inhibition zone (Candida albicans [4]): inactive; Inhibition zone (Aspergillus fumigatus [9]): inactive; Inhibition zone (Saccharomyces cerevisiae [14]): inactive; Inhibition zone (Penicillium citrinum [15]): inactive
COC(=O)/C=C(/OC)[C@H](C)[C@H](/C=C/c1ccccc1)OC [listing 1 of 2 here] | – | – | – | – | – | – | – | – | – | 28 | 20 | 43 | 25 | – | – | – | –
NYSTATIN | – | – | – | inactive | – | – | – | – | – | 10 | – | – | – | 16 | – | – | Inhibition zone (Saccharomyces cerevisiae [20]): 18 mm; Inhibition zone (Candida albicans [22]): 16 mm
COC(=O)\C=C(OC)/C(C)=C(\C=C\c1ccc2ccccc2c1)OC | inactive | inactive | inactive | – | inactive | – | – | inactive | – | 13 | 14 | 21 | 15 | 16 | 10 | 8 | Inhibition zone (Fusarium solani [24]): 19 mm; Inhibition zone (Fusarium solani [25]): 27 mm; Inhibition zone (Penicillium citrinum [15]): inactive
COC(=O)/C=C(/OC)[C@H](C)[C@H](/C=C/c1ccccc1)OC (racemic) [listing 1 of 2 here] | inactive | inactive | inactive | inactive | inactive | inactive | inactive | inactive | inactive | – | – | – | – | – | – | – | Inhibition zone (Saccharomyces cerevisiae [27]): Slightly effective; Inhibition zone (Penicillium citrinum [28]): Slightly effective
CO\C=C(C(=O)OC)/C(C)=C(\C=C\c1ccccc1)OC [9-METHOXYSTROBILURIN A] | – | inactive | – | inactive | – | – | inactive | – | – | 33 | 42 | 44 | 39 | 38 | 28 | 32 | Inhibition zone (Penicillium citrinum [29]): 23 mm; Inhibition zone (Candida albicans [30]): Slightly Effective; Inhibition zone (Saccharomyces cerevisiae [31]): 13 mm; Inhibition zone (Penicillium citrinum [32]): 19 mm; Inhibition zone (Aspergillus fumigatus [33]): 16 mm
COC(=O)\C=C(OC)/C(C)=C(\C=C\c1cccs1)OC | – | inactive | inactive | inactive | inactive | – | inactive | inactive | – | 40 | 32 | 49 | 31 | 29 | 20 | 16 | Inhibition zone (Penicillium citrinum [34]): 21 mm; Inhibition zone (Penicillium citrinum [35]): Slightly effective
COC(=O)/C=C(/OC)[C@H](C)[C@H](/C=C/c1ccccc1)OC [listing 2 of 2 here] | inactive | inactive | inactive | inactive | inactive | inactive | inactive | inactive | inactive | – | – | – | – | – | – | – | Inhibition zone (Penicillium citrinum [28]): Slightly effective
COC(=O)/C=C(/OC)[C@H](C)[C@H](/C=C/c1ccccc1)OC (racemic) [listing 2 of 2 here] | – | – | – | – | – | – | – | – | – | 26 | 14 | 39 | – | 23 | – | – | –
COC(=O)\C=C(OC)/C(C)=C(\C=C\c1ccccc1)OC | inactive | inactive | inactive | – | inactive | – | – | inactive | – | 42 | 32 | 46 | 30 | 36 | 17 | 27 | Inhibition zone (Penicillium citrinum [34]): 17 mm; Inhibition zone (Fusarium solani [24]): 22 mm; Inhibition zone (Fusarium solani [25]): 30 mm
COC(=O)C=C(OC)/C(C)=C(\C=C\c1ccc(OC)c(OC)c1)OC | inactive | inactive | inactive | inactive | inactive | inactive | inactive | inactive | – | 33 | – | 18 | 12 | 12 | 8 | – | Inhibition zone (Penicillium citrinum [34]): 18 mm; Inhibition zone (Candida albicans [36]): Slightly effective
COC(=O)\C=C(OC)/C(C)=C(\C=C\c1cccc2ccccc12)OC | inactive | inactive | inactive | inactive | inactive | inactive | inactive | inactive | inactive | – | – | – | – | – | – | – | Inhibition zone (Penicillium citrinum [3]): inactive; Inhibition zone (Candida albicans [4]): inactive; Inhibition zone (Saccharomyces cerevisiae [37]): Slightly effective; Inhibition zone (Aspergillus fumigatus [9]): inactive; Inhibition zone (Saccharomyces cerevisiae [14]): inactive; Inhibition zone (Penicillium citrinum [15]): inactive
